Measurements: ChEMBL document CHEMBL2093137, “WHO-TDR NTD Screening”
In brackets after ≈: the same amount, converted by molar mass.

Columns and labels:
[1] = WHO-TDR: Cytotoxicity; assay type: toxicity, cell-based; conditions: human, MRC5 cells
Leishmania infantum = test: WHO-TDR: Leishmaniasis; assay type: functional, organism-based, Mus musculus; conditions: Macrophage
Summary of the method: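 The screened collection came from Life Chemicals: 10,000 diverse compounds selected after filtering for drug-likeness and reactive groups. Each was tested in a whole-organism assay against Leishmania infantum MHOM/MA(BE)/67 amastigotes inside murine peritoneal macrophages, using previously published standard procedures and a reference drug as positive control. Results are IC50 values for antiparasitic potency.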

Onchocerca ochengi = test: WHO-TDR: Onchocerciasis; assay type: functional; set-up: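 at 12.5 µM on microfilariae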
Summary of the method: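 Following previously published standard procedures, with reference drugs as positive controls, a diverse Life Chemicals library was tested on whole Onchocerca ochengi or Onchocerca lienalis microfilariae. The library held 10,000 compounds filtered for drug-likeness and reactive groups. Activity is recorded both as percent inhibition and as IC50.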

Schistosoma mansoni = test: WHO-TDR: Schistosomiasis; assay type: functional; set-up: concentration or dose not given beside the values
Summary of the method: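 Activity appears as percent inhibition and as IC50. The underlying screen tested a diverse library of 10,000 compounds, supplied by Life Chemicals, on whole larval and/or adult worms of the Puerto Rican strain of Schistosoma mansoni.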

Plasmodium falciparum K1 = test: WHO-TDR: Malaria; assay type: functional, organism-based, Homo sapiens; conditions: Erythrocyte
Summary of the method: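 This whole-organism screen covered 10,000 drug-likeness-filtered and reactive-group-filtered compounds from Life Chemicals. The target was the Plasmodium falciparum K1 strain in human red blood cells, and the readout was antiplasmodial IC50.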

[2] = tested on: Trypanosoma brucei brucei; test: WHO-TDR: Human African Trypanosomiasis (HAT); assay type: functional, organism-based; conditions: Squib-427
Summary of the method: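 Screening used a 10,000-compound diverse library supplied by Life Chemicals and filtered for drug-likeness and reactive groups. Whole bloodstream-form parasites of Trypanosoma brucei Squib 427 strain were assayed according to previously published standard procedures, with reference drugs as positive controls. The reported measure is IC50, reflecting antiparasitic potency.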

Trypanosoma cruzi = test: WHO-TDR: Chagas disease; assay type: functional, organism-based, Homo sapiens; conditions: MRC5
Summary of the method: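 Whole-organism screen of a 10,000-compound diverse library from Life Chemicals, filtered for drug-likeness and reactive groups, against intracellular amastigotes of Trypanosoma cruzi Tulahuen CL2 beta-galactosidase strain grown in MRC-5SV2 human lung fibroblast host cells. The assay followed previously published standard procedures, with a reference drug as positive control. Antiparasitic potency is reported as IC50.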

Compound | IC50 [1] [µg/mL] | IC50 (Leishmania infantum) [µg/mL] | % Inhibition (Onchocerca ochengi) [%] | % Inhibition (Schistosoma mansoni) [%] | IC50 (Plasmodium falciparum K1) [µg/mL] | IC50 [2] [µg/mL] | IC50 (Trypanosoma cruzi) [µg/mL]
COc1ccc(-c2nc(NC(=O)CSc3ccc(Cl)cc3)sc2C)cc1 | > 12.1 | > 12.1 | 100 | 0 | 0.41 (≈ 1.01 µM) | 3.93 (≈ 9.71 µM) | 1.52 (≈ 3.76 µM)
CNC(=O)c1ccsc1NC(=O)CSc1ccc(Cl)cc1 | > 10.2 | > 10.2 | 100 | 0 | > 10.2 | 5.06 (≈ 14.8 µM) | 4.93 (≈ 14.5 µM)
CCOc1ccc2nc(N(Cc3cccnc3)C(=O)c3ccc(Cl)s3)sc2c1 | > 12.9 | > 12.9 | 0 | 0 | 4.14 (≈ 9.62 µM) | > 12.9 | 0.397 (≈ 0.922 µM)
COc1ccc(C)c2sc(N(Cc3cccnc3)C(=O)Cc3ccccc3)nc12 | > 12.1 | > 12.1 | 0 | 0 | 3.83 (≈ 9.49 µM) | 3.87 (≈ 9.6 µM) | 0.992 (≈ 2.46 µM)
O=S(=O)(Nc1ccc(-c2ccc3nnc(-c4ccccn4)n3n2)cc1)c1ccccc1F | > 13.4 | > 13.4 | 100 | 0 | 5.88 (≈ 13.2 µM) | > 13.4 | > 13.4
Cc1nnc2ccc(-c3ccc(NS(=O)(=O)c4ccc5c(c4)CCCC5)cc3)nn12 | > 12.6 | 4.07 (≈ 9.71 µM) | 100 | 0 | > 12.6 | 4.63 (≈ 11 µM) | 4.92 (≈ 11.7 µM)
COc1cccc(C(=O)Nc2ccc(C)cc2C(=O)c2ccccc2)c1OC | > 11.3 | 4.75 (≈ 12.6 µM) | 100 | 0 | > 11.3 | 7.21 (≈ 19.2 µM) | 3.69 (≈ 9.83 µM)
O=C(Nc1cccc(-c2ccc3nnc(-c4cccnc4)n3n2)c1)c1ccco1 | > 11.5 | > 11.5 | 100 | 0 | 1.82 (≈ 4.75 µM) | > 11.5 | > 11.5
O=C(COc1ccccc1)NCC(c1ccco1)N1CCN(c2ccc(F)cc2)CC1 (stereo not given) | > 12.7 | > 12.7 | 100 | 0 | > 12.7 | 4.02 (≈ 9.49 µM) | 4.08 (≈ 9.63 µM)
O=C(Cc1cccs1)Nc1cccc(-c2ccc3nnc(-c4cccnc4)n3n2)c1 | 4.45 (≈ 10.8 µM) | > 12.4 | 100 | 0 | 2.67 (≈ 6.46 µM) | 3.81 (≈ 9.24 µM) | > 12.4
O=C(Nc1cccc(-c2ccc3nnc(-c4cccs4)n3n2)c1)c1c(F)cccc1F | > 13 | > 13 | 50 | 0 | 5.18 (≈ 11.9 µM) | 0.481 (≈ 1.11 µM) | > 13
NS(=O)(=O)c1ccc2nc(NC(=O)CCSc3ccc(Cl)cc3)sc2c1 | > 12.8 | > 12.8 | 100 | 0 | > 12.8 | 4.31 (≈ 10.1 µM) | > 12.8
CCOc1ccc2nc(NC(=O)CS(=O)(=O)c3ccc(Cl)cc3)sc2c1 | > 12.3 | > 12.3 | 100 | 0 | > 12.3 | > 12.3 | > 12.3
CCOC(=O)c1ccc(NC(=O)CCSc2ccc(C)cc2)cc1 | > 10.3 | > 10.3 | 100 | 0 | > 10.3 | > 10.3 | > 10.3
Cc1ccc(SCCC(=O)Nc2cc(Cl)cc(Cl)c2)cc1 | > 10.2 | > 10.2 | 100 | 0 | > 10.2 | > 10.2 | > 10.2
CCSc1nnc2ccc(-c3ccc(CC)cc3)nn12 | > 8.53 | > 8.53 | 100 | 0 | > 8.53 | > 8.53 | > 8.53
O=C(CS(=O)(=O)c1ccc(Cl)cc1)Nc1nc(-c2ccc(F)cc2)cs1 | > 12.3 | > 12.3 | 100 | 0 | > 12.3 | > 12.3 | > 12.3
O=C(Nc1cccc(-c2ccc3nnc(-c4ccncc4)n3n2)c1)c1ccc2ccccc2n1 | > 13.3 | > 13.3 | 0 | 0 | 0.482 (≈ 1.09 µM) | > 13.3 | 7.48 (≈ 16.9 µM)
O=C(CCS(=O)(=O)c1ccc(Cl)cc1)Nc1cccc(-c2nc3ccccc3o2)c1 | > 13.2 | 4.28 (≈ 9.71 µM) | 100 | 0 | > 13.2 | > 13.2 | > 13.2
O=C(NCC(c1ccco1)N1CCN(c2ccc(F)cc2)CC1)OCc1ccccc1 (stereo not given) | > 12.7 | > 12.7 | 100 | 0 | > 12.7 | 4.11 (≈ 9.71 µM) | 3.86 (≈ 9.13 µM)
C=CCN(CC=C)S(=O)(=O)c1ccc(C(=O)Nc2nnc(-c3ccc(C)cc3C)o2)cc1 | 4.48 (≈ 9.9 µM) | 5.72 (≈ 12.7 µM) | 0 | 0 | > 13.6 | 0.988 (≈ 2.18 µM) | 0.583 (≈ 1.29 µM)
Cc1ccc(SCC(=O)Nc2ccccc2-c2nc3ccccc3[nH]2)cc1 | > 11.2 | > 11.2 | 100 | 0 | > 11.2 | > 11.2 | > 11.2
Cc1ccc(S(=O)(=O)CC(=O)Nc2cccc(Cl)c2)cc1 | > 9.71 | > 9.71 | 100 | 0 | > 9.71 | > 9.71 | > 9.71
CC(=O)c1ccc(C(=O)N(Cc2cccnc2)c2nc3c(F)cc(F)cc3s2)cc1 | > 12.7 | > 12.7 | 100 | 0 | 6.29 (≈ 14.8 µM) | 5.26 (≈ 12.4 µM) | 1.31 (≈ 3.09 µM)
Cc1ccc(SCCC(=O)Nc2nc(-c3ccccn3)cs2)cc1 | 8.21 (≈ 23.1 µM) | > 10.7 | 75 | 25 | > 10.7 | > 10.7 | 0.368 (≈ 1.03 µM)
